Measured values from ChEMBL document CHEMBL3045119, “Synthesis and fungicidal activity of novel aminophenazine-1-carboxylate derivatives” (J Agric Food Chem, 2010).
Converted amounts (≈) assume the structure as drawn.

Key:
Mycosphaerella arachidis [1] = experiment: Fungicidal activity against Mycosphaerella arachidis assessed as inhibition of mycelium growth at 50 ug/mL by mycelium growth rate method; type: functional
How it was run: (§1)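 Mycelium growth rate method: colony diameters measured once mycelia had grown completely, and the relative inhibition rate (%) calculated from the diameters by formula. Phenazine-1-carboxylic acid ran as control. Values are the average of three replicate results.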

Fusarium oxysporum [2] = experiment: Fungicidal activity against Fusarium oxysporum assessed as inhibition of mycelium growth at 50 ug/mL by mycelium growth rate method; type: functional; how it was run: as §1
Alternaria solani [3] = experiment: Fungicidal activity against Alternaria solani assessed as inhibition of mycelium growth at 50 ug/mL by mycelium growth rate method; type: functional; how it was run: as §1
[4] = system: Botryosphaeria berengeriana; experiment: Fungicidal activity against Botryosphaeria berengeriana assessed as inhibition of mycelium growth at 50 ug/mL by mycelium growth rate method; type: functional; how it was run: as §1
Fusarium graminearum [5] = experiment: Fungicidal activity against Fusarium graminearum assessed as inhibition of mycelium growth at 50 ug/mL by mycelium growth rate method; type: functional; how it was run: as §1
Fusarium graminearum [6] = experiment: Fungicidal activity against Fusarium graminearum assessed as inhibition of mycelium growth by mycelium growth rate method; type: functional, organism-based; how it was run: as §1
[7] = system: Botryosphaeria berengeriana; experiment: Fungicidal activity against Botryosphaeria berengeriana assessed as inhibition of mycelium growth by mycelium growth rate method; type: functional, organism-based; how it was run: as §1
Mycosphaerella arachidis [8] = experiment: Fungicidal activity against Mycosphaerella arachidis assessed as inhibition of mycelium growth by mycelium growth rate method; type: functional, organism-based; how it was run: as §1
Alternaria solani [9] = experiment: Fungicidal activity against Alternaria solani assessed as inhibition of mycelium growth by mycelium growth rate method; type: functional, organism-based; how it was run: as §1
Fusarium oxysporum [10] = experiment: Fungicidal activity against Fusarium oxysporum assessed as inhibition of mycelium growth by mycelium growth rate method; type: functional, organism-based; how it was run: as §1

| SMILES | inhibition at 50 µg/mL (Mycosphaerella arachidis [1]) | inhibition at 50 µg/mL (Fusarium oxysporum [2]) | inhibition at 50 µg/mL (Alternaria solani [3]) | inhibition at 50 µg/mL [4] | inhibition at 50 µg/mL (Fusarium graminearum [5]) | EC50 (Fusarium graminearum [6]) | EC50 [7] | EC50 (Mycosphaerella arachidis [8]) | EC50 (Alternaria solani [9]) | EC50 (Fusarium oxysporum [10]) |
| --- | --- | --- | --- | --- | --- | --- | --- | --- | --- | --- |
| Nc1ccc2nc3cccc(C(=O)O)c3nc2c1 | 11.5% | 6.9% | 5.9% | 9.6% | 33.9% | – | – | – | – | – |
| COC(=O)c1cccc2nc3c(N)cccc3nc12 | 26.9% | 40% | 100% | 100% | 36.3% | > 50 µg/mL | 3 µg/mL (≈ 11.8 µM) | > 50 µg/mL | 20.5 µg/mL (≈ 81.1 µM) | > 50 µg/mL |
| CCOC(=O)c1cccc2nc3c(N)cccc3nc12 | 32% | 33.3% | 51% | 100% | 41.8% | > 50 µg/mL | 4.44 µg/mL (≈ 16.6 µM) | > 50 µg/mL | 40.1 µg/mL (≈ 150 µM) | > 50 µg/mL |
| CCCOC(=O)c1cccc2nc3c(N)cccc3nc12 | 30% | 36.7% | 46.7% | 57.1% | 43.6% | – | – | – | – | – |
| CCCCOC(=O)c1cccc2nc3c(N)cccc3nc12 | 8.3% | 21.4% | 24.2% | 15.6% | 2.7% | – | – | – | – | – |
| COC(=O)c1cccc2nc3cc(N)ccc3nc12 | 0% | 10.8% | 33.3% | 25% | 15.1% | – | – | – | – | – |
| CCOC(=O)c1cccc2nc3cc(N)ccc3nc12 | 7.7% | 31% | 29.4% | 44.2% | 11.3% | – | – | – | – | – |
| CCCOC(=O)c1cccc2nc3cc(N)ccc3nc12 | 26.1% | 10% | 16.7% | 19.6% | 25.5% | – | – | – | – | – |
| CCCCOC(=O)c1cccc2nc3cc(N)ccc3nc12 | 17.4% | 13.3% | 43.3% | 29.6% | 7.3% | – | – | – | – | – |
| COC(=O)c1cccc2nc3ccc(N)cc3nc12 | 4% | 23.3% | 10% | 37.1% | 18.2% | – | – | – | – | – |
| CCOC(=O)c1cccc2nc3ccc(N)cc3nc12 | 12% | 16.7% | 20% | 51.4% | 20% | – | – | – | – | – |
| CCCOC(=O)c1cccc2nc3ccc(N)cc3nc12 | 20% | 33.3% | 20.2% | 48.6% | 27.3% | – | – | – | – | – |
| CCCCOC(=O)c1cccc2nc3ccc(N)cc3nc12 | 24% | 26.7% | 23.3% | 34.3% | 23.6% | – | – | – | – | – |
| CCOC(=O)c1cccc2nc3cc(N)c(OCC)cc3nc12 | 11.5% | 6.9% | 17.6% | 26.9% | 14.5% | – | – | – | – | – |
| CCCOC(=O)c1cccc2nc3cc(N)c(OCCC)cc3nc12 | 21.7% | 0% | 20% | 26.5% | 20% | – | – | – | – | – |
| CCCCOC(=O)c1cccc2nc3cc(N)c(OCCCC)cc3nc12 | 13% | 0% | 13.3% | 25.5% | 23.6% | – | – | – | – | – |
| CCCCOC(=O)c1cccc2nc3cc(OCCCC)c(N)cc3nc12 | 16.7% | 20% | 17.4% | 34.3% | 42.4% | – | – | – | – | – |
| COC(=O)c1cccc2nc3c(C(=O)CCCCl)cccc3nc12 | 0% | 0% | 13.8% | 41.1% | 25% | – | – | – | – | – |
| Nc1cccc2nc3c(C(=O)O)cccc3nc12 | 7.7% | 13.8% | 0% | 19.2% | 12.9% | – | – | – | – | – |
| O=C(O)c1cccc2nc3ccccc3nc12 [PHENAZINE-1-CARBOXYLIC ACID] | 92.3% | 65.4% | 100% | 100% | 43.1% | > 50 µg/mL | 3.58 µg/mL (≈ 16 µM) | 13.2 µg/mL (≈ 58.9 µM) | 18.5 µg/mL (≈ 82.5 µM) | 14.9 µg/mL (≈ 66.5 µM) |
